Test [1] deals with T1, Potassium channel subfamily K member 2 (Rattus norvegicus) (UniProt Q920B6).
T1 sequence (whole entry): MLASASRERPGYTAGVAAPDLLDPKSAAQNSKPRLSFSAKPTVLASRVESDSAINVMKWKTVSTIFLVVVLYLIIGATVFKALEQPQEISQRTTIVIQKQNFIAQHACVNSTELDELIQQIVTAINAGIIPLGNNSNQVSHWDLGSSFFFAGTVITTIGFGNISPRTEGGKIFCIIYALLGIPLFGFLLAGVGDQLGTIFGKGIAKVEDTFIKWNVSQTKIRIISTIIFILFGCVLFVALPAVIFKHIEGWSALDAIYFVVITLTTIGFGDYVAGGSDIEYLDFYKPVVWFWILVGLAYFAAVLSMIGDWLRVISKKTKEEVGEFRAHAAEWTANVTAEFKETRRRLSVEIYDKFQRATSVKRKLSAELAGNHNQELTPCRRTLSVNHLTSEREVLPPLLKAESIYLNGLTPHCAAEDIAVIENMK
Put plainly: Activation of TREK in depolarized Sprague-Dawley rat DRG neurons assessed as reversal potential of K+ current at 10 uM by whole cell voltage clamp electrophysiological analysis. An outline of the steps:
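Rat DRG neurons, whole-cell voltage clamp in 3 mM external K⁺. Voltage ramps -20 to -120 mV before and during 10 μM compound. The compound-sensitive current was obtained by subtraction, and its reversal potential was read where it could be resolved (4 cells).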

Test [2] relates to Mus musculus. Put plainly: Analgesic activity in ip dosed mouse assessed as increase in tail flick latency time measured up to 120 mins at 52 degC by tail immersion test. In kind it is functional, organism-based. An outline of the steps: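 Male BALB/c or C57BL/6 mice, 6–8 weeks, acclimated in a holder 15 min/day for 3 days. Distal 3 cm of tail immersed at 5, 20, 40, 46 or 52 °C; flick latency recorded, cut-off 15 s. Compound i.p. in 5% DMSO/5% Tween 80/90% saline (1.25–10 mg/kg at 52 °C; 5 mg/kg across temperatures).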
(In general: Thermal pain tests record how soon the animal reacts.)

Test [3] has as its target T1, Potassium channel subfamily K member 2 (Rattus norvegicus). Briefly: Activation of TREK in depolarized Sprague-Dawley rat DRG neurons assessed as resting membrane potential at 10 uM by whole cell […] electrophysiological analysis. An outline of the steps: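 Dissociated rat DRG neurons in current clamp, held at 0 pA. Resting membrane potential recorded before and during 10 μM compound; n = 18 cells from 4 rats; paired t test.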

Test [4] concerns the target T2, TREK-2 two-pore-domain K+ channel (Mus musculus, UniProt Q3LS20).
T2 sequence (Q3LS20 whole entry): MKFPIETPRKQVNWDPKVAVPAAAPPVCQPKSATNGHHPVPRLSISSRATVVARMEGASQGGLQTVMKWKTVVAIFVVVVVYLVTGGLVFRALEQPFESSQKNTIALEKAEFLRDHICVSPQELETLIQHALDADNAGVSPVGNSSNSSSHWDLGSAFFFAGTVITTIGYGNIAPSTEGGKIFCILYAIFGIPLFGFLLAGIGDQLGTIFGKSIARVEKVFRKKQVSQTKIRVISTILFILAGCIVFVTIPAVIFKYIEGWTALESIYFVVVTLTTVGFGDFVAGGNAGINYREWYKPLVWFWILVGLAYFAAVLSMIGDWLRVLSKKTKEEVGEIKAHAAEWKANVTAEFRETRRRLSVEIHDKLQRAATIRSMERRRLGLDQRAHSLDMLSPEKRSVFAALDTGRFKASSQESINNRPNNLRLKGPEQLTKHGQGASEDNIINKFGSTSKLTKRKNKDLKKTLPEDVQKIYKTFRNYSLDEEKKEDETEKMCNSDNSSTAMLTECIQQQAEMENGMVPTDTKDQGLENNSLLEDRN
Put plainly: Activation of recombinant mouse TREK2 expressed in HEK293T cells assessed as increase in K+ current amplitude by whole cell voltage clamp electrophysiological analysis. In kind it is cell-based. An outline of the steps:
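Transiently transfected HEK-293T cells, whole-cell voltage clamp. Held at -60 mV, 500-ms ramp -120 to +60 mV. Pipette (mM) 140 KCl, 5 EGTA, 10 HEPES, pH 7.4; external 145 NaCl, 4 KCl, pH 7.3. Compound diluted from 10 mM DMSO stock and applied extracellularly. Current increase over control fitted to concentration–response curves for EC50.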

Test [5] concerns the target Potassium channel subfamily K member 2 (Homo sapiens, UniProt O95069, G275C). Put plainly: Activation of recombinant human TREK1 G275C mutant expressed in HEK293T cells assessed as increase in K+ current amplitude in presence of MTSET by whole cell voltage clamp electrophysiological analysis. In kind it is cell-based. An outline of the steps:
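Human TREK-1 G275C expressed in HEK-293T, whole-cell ramp recordings. Tested with or without MTSET, 1 mM final, diluted from 0.5 M DMSO stock within 120 s of application. Concentration–response curves for EC50, n = 5–19; 10 μM single-point comparison by one-way ANOVA with Tukey test.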

Test [6] relates to Mus musculus. Put plainly: Analgesic activity in cerulein-induced mouse model of acute pancreatitis assessed as reduction in mechanical allodynia at 10 mg/kg, ip administered at 2 hrs interval for 10 hrs starting from post-first cerulein challenge and measured 0.5 hrs post-last cerulein challenge by von frey test. In kind it is functional, organism-based. An outline of the steps:
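Acute pancreatitis induced by 7 hourly i.p. injections of cerulein (50 µg/kg in ice-cold PBS); controls received PBS. Compound 10 mg/kg i.p. or vehicle at 2, 4, 6, 8 and 10 h. Von Frey testing (ascending filaments) started 0.5 h after the last cerulein injection.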

These results are taken from ChEMBL document CHEMBL4354866, “TREK Channel Family Activator with a Well-Defined Structure-Activation Relationship for Pain and Neurogenic Inflammation” (J Med Chem, 2020).

Activity calls are given as the source filed them.

Sequence of Potassium channel subfamily K member 2 (O95069 whole entry G275C): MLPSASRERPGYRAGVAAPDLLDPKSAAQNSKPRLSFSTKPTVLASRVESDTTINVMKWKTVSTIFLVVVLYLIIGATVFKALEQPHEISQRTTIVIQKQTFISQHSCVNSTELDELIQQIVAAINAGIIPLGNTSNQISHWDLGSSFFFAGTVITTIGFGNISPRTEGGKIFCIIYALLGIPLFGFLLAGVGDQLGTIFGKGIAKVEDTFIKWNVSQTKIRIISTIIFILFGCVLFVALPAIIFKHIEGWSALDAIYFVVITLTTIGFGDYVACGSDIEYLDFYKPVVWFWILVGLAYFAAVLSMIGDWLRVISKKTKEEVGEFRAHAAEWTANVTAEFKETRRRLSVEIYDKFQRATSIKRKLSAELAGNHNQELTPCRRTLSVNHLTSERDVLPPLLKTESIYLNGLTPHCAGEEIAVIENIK

For `Cc1ccc2nc(-c3ccc(NC(=O)[C@@H]4CC[C@H](C(=O)O)C4)cc3)sc2c1`, the Activity in test [1] was -75 mV; in the test with Mus musculus [2] it was “Dose-dependent effect”; in test [3], 1.12 mV. For the same molecule, the EC50 in test [4] came out at 11.3 µM; in test [5], 18.4 µM. For the same molecule, in the test with Mus musculus [6], the result was Active.

For orientation: EC50 means the concentration needed to bring the measured effect to its halfway point.
